Results as given in ChEMBL document CHEMBL4732065 (Eur J Med Chem, 2021).

Experiments:
[1] = target: T1, Cytochrome P450 1A2 (Homo sapiens, UniProt P05177); assay: Inhibition of recombinant human CYP1A2 using 7-ethoxyresorufin as substrate after 50 mins in presence of NADP+ by EROD assay; assay type: ADME
T1 sequence (P05177 whole entry): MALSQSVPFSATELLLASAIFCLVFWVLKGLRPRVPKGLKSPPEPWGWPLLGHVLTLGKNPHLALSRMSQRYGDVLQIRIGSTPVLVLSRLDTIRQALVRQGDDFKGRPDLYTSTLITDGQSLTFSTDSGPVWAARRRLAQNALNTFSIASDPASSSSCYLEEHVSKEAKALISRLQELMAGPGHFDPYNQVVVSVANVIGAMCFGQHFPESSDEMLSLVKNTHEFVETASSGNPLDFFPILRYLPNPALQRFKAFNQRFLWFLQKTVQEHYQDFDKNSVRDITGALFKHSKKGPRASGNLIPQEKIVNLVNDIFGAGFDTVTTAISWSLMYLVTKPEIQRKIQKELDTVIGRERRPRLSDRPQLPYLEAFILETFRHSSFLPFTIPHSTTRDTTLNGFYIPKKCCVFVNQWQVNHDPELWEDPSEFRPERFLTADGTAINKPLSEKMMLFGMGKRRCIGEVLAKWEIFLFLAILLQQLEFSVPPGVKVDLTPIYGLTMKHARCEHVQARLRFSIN
Method in brief: (§1)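 Recombinant human CYP1 Supersomes co-expressing P450 reductase; 20 fmol CYP1B1, 10 fmol CYP1A1 or 60 fmol CYP1A2 per well. Incubated at 37 °C (1B1 35 min, 1A1 15 min, 1A2 50 min).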

[2] = species: Homo sapiens; assay: Selectivity index, ratio of IC50 for recombinant human CYP1A1 to IC50 for recombinant human CYP1B1
[3] = species: Homo sapiens; assay: Selectivity index, ratio of IC50 for recombinant human CYP1A2 to IC50 for recombinant human CYP1B1
[4] = target: T2, Cytochrome P450 1B1 (Homo sapiens, UniProt Q16678); assay: Inhibition of recombinant human CYP1B1 using 7-ethoxyresorufin as substrate after 35 mins in presence of NADP+ by EROD assay; method in brief: as §1
T2 sequence (Q16678 whole entry): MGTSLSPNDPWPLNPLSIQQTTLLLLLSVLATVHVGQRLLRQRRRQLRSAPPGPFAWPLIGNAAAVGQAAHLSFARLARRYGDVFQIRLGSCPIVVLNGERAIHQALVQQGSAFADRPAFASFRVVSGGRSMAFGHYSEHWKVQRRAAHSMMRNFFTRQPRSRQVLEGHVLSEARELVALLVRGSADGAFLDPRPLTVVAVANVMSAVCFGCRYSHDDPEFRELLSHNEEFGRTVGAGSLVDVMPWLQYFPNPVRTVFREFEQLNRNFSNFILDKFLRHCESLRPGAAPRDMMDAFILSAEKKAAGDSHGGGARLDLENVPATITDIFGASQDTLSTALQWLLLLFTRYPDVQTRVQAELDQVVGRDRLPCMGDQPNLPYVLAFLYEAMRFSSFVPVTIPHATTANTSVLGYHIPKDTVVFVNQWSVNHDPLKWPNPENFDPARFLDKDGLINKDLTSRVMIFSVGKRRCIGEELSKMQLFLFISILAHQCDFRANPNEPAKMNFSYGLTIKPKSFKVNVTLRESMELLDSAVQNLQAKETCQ

[5] = target: T3, Cytochrome P450 1A1 (Homo sapiens, UniProt P04798); assay: Inhibition of recombinant human CYP1A1 using 7-ethoxyresorufin as substrate after 15 mins in presence of NADP+ by EROD assay; assay type: ADME
T3 sequence (P04798 whole entry): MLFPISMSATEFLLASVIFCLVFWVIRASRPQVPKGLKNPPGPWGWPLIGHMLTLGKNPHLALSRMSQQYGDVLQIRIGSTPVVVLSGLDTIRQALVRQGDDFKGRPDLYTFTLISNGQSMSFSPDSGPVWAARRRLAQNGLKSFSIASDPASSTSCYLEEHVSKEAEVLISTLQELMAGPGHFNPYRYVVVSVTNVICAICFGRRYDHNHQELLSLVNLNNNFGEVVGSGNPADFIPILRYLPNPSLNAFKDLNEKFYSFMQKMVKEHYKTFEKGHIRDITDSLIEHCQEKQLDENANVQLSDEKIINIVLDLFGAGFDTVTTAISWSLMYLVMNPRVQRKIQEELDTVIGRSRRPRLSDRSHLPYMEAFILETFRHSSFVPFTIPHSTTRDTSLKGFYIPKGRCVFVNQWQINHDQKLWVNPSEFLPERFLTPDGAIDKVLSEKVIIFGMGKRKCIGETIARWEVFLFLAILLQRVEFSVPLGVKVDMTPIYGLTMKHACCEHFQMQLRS
Method in brief: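 Recombinant human CYP1 Supersomes co-expressing P450 reductase; 20 fmol CYP1B1, 10 fmol CYP1A1 or 60 fmol CYP1A2 per well. Incubated at 37 °C (1B1 35 min, 1A1 15 min, 1A2 50 min). Stopped with cold methanol; fluorescence read at 544/590 nm; triplicates.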

Row | Compound | IC50 [1] | Ratio IC50 [2] | Ratio IC50 [3] | IC50 [4] | IC50 [5]
1 | COc1ccc(OC)c2c1c(OC)cc1c(=O)cc(-c3ccc4[nH]cnc4c3)oc12 | > 1000 nM | 2.7 | > 64.1 | 15.6 nM | 42.4 nM
2 | COc1ccc(OC)c2c1c(OC)cc1c(=O)cc(-c3cccc(C)n3)oc12 | 148 nM | 16.6 | 124 | 1.2 nM | 19.9 nM
3 | COc1ccc(OC)c2c1c(OC)cc1c(=O)cc(-c3ccnc(Br)c3)oc12 | > 1000 nM | 58.5 | > 2170 | 0.46 nM | 26.9 nM
4 | COc1ccc(OC)c2c1c(OC)cc1c(=O)cc(-c3ccnnc3)oc12 | > 1000 nM | 62.9 | > 500 | 2 nM | 126 nM
5 | COc1ccc(OC)c2c1c(OC)cc1c(=O)cc(-c3cncc(O)c3)oc12 | > 1000 nM | 7.9 | > 97.1 | 10.3 nM | 80.9 nM
6 | COc1ccc(OC)c2c1c(OC)cc1c(=O)cc(-c3cccnc3N)oc12 | > 1000 nM | 0.8 | > 5.7 | 175 nM | 137 nM
7 | COc1ccc(OC)c2c1c(OC)cc1c(=O)cc(-c3ccnc(F)c3)oc12 | 518 nM | 41.8 | 557 | 0.93 nM | 38.9 nM
8 | COc1ccc(OC)c2c1c(OC)cc1c(=O)cc(-c3cscn3)oc12 | 29.2 nM | 1.2 | 11.2 | 2.6 nM | 3.1 nM
9 | COc1ccc(OC)c2c1c(OC)cc1c(=O)cc(-c3ccncc3N)oc12 | > 1000 nM | 1.3 | > 40.3 | 24.8 nM | 31.6 nM
10 | COc1ccc(OC)c2c1c(OC)cc1c(=O)cc(-c3ccco3)oc12 | 67.2 nM | 11.5 | 56 | 1.2 nM | 13.8 nM
11 | COc1ccc(OC)c2c1c(OC)cc1c(=O)cc(-c3ccc4[nH]ncc4c3)oc12 | > 1000 nM | 0.8 | > 500 | 2 nM | 1.6 nM
12 | COc1ccc(OC)c2c1c(OC)cc1c(=O)cc(-c3cccc(O)n3)oc12 | > 1000 nM | 41.9 | > 130 | 7.7 nM | 323 nM
13 | COc1ccc(OC)c2c1c(OC)cc1c(=O)cc(-c3cncc(C(=O)O)c3)oc12 | > 1000 nM | 2.9 | > 33.2 | 30.1 nM | 85.8 nM
14 | COc1ccc(OC)c2c1c(OC)cc1c(=O)cc(-c3ccc(N4CCN(C)CC4)cc3)oc12 | > 1000 nM | – | – | > 1000 nM | > 1000 nM
15 | COc1ccc(OC)c2c1c(OC)cc1c(=O)cc(-c3cccc(N4CCOCC4)c3)oc12 | > 1000 nM | 8.9 | > 67.1 | 14.9 nM | 132 nM
16 | COc1ccc(OC)c2c1c(OC)cc1c(=O)cc(-c3ccc(Cl)cn3)oc12 | 208 nM | 11.4 | 1490 | 0.14 nM | 1.6 nM
17 | COc1ccc(OC)c2c1c(OC)cc1c(=O)cc(-c3ccc(O)nc3)oc12 | > 1000 nM | > 1.5 | > 1.5 | 658 nM | > 1000 nM
18 | COc1ccc(OC)c2c1c(OC)cc1c(=O)cc(-c3cccnc3O)oc12 | > 1000 nM | – | – | > 1000 nM | 152 nM

The remaining lines, values ahead:

Row | IC50 [1] | Ratio IC50 [2] | Ratio IC50 [3] | IC50 [4] | IC50 [5] | Compound
19 | > 1000 nM | 0.7 | > 48.5 | 20.6 nM | 15.3 nM | COc1ccc(OC)c2c1c(OC)cc1c(=O)cc(-c3ccnc(N)c3)oc12
20 | 966 nM | 0.9 | 15.1 | 63.9 nM | 60.7 nM | COc1ccc(OC)c2c1c(OC)cc1c(=O)cc(-c3cccnc3Br)oc12
21 | > 1000 nM | 149 | > 1050 | 0.95 nM | 142 nM | COc1ccc(OC)c2c1c(OC)cc1c(=O)cc(-c3ccc4cc[nH]c4c3)oc12
22 | > 1000 nM | 8.7 | > 154 | 6.5 nM | 56.8 nM | COc1ccc(OC)c2c1c(OC)cc1c(=O)cc(-c3cccc(N)n3)oc12
23 | > 1000 nM | 4 | > 244 | 4.1 nM | 16.5 nM | COc1ccc(OC)c2c1c(OC)cc1c(=O)cc(-c3c[nH]c4ccccc34)oc12
24 | > 1000 nM | 0.1 | > 5.3 | 189 nM | 23.8 nM | COc1ccc(OC)c2c1c(OC)cc1c(=O)cc(-c3c[nH]c4ncccc34)oc12
25 | 668 nM | 6.1 | 1760 | 0.38 nM | 2.3 nM | COc1ccc(OC)c2c1c(OC)cc1c(=O)cc(-c3cccc(F)n3)oc12
26 | > 1000 nM | 3.8 | > 16.3 | 61.5 nM | 232 nM | COc1ccc(OC)c2c1c(OC)cc1c(=O)cc(-c3ccnc(O)c3)oc12
27 | 623 nM | 29.9 | 479 | 1.3 nM | 38.9 nM | COc1ccc(OC)c2c1c(OC)cc1c(=O)cc(-c3ccc(Br)cn3)oc12
28 | > 1000 nM | – | – | > 1000 nM | > 1000 nM | COc1ccc(OC)c2c1c(OC)cc1c(=O)cc(-c3cccc(N4CCN(C)CC4)c3)oc12
29 | > 1000 nM | 11.1 | > 167 | 6 nM | 66.6 nM | COc1ccc(OC)c2c1c(OC)cc1c(=O)cc(-c3ccc(N)cn3)oc12
30 | 117 nM | 7.6 | 117 | 1 nM | 7.6 nM | COc1ccc(OC)c2c1c(OC)cc1c(=O)cc(-c3cccnc3)oc12
31 | > 1000 nM | 118 | > 1000 | 1 nM | 118 nM | COc1ccc(OC)c2c1c(OC)cc1c(=O)cc(-c3ccc4ccccc4n3)oc12
32 | 349 nM | 19 | 1160 | 0.3 nM | 5.7 nM | COc1ccc(OC)c2c1c(OC)cc1c(=O)cc(-c3cccc(Cl)n3)oc12
33 | 200 nM | 33.7 | 166 | 1.2 nM | 40.4 nM | COc1ccc(OC)c2c1c(OC)cc1c(=O)cc(-c3ccncc3)oc12
34 | > 1000 nM | > 1.9 | > 1.9 | 519 nM | > 1000 nM | COc1ccc(OC)c2c1c(OC)cc1c(=O)cc(-c3cc(Cl)cc(N4CCN(C)CC4)c3)oc12
35 | > 1000 nM | 11.6 | > 556 | 1.8 nM | 20.9 nM | COc1ccc(OC)c2c1c(OC)cc1c(=O)cc(-c3ccc4ncccc4c3)oc12
